Experimental data pooled from the literature.
Protocols differ between the studies behind these lines. pEC50, pIC50: −log10 of the molar value.

The viability of CC(=O)c1nn(-c2ccccc2Cl)/c(=N/N=C(\C)c2ccc(NC(=O)c3ccccc3)cc2)s1 is reported as 6.6% (MCF7; cell growth or viability; MTT; 0.625 µM).
For COc1ccc(CNC[C@](O)(COCc2ccc(OC)cc2)[C@@H]2CC[C@@H](C)C[C@H]2OCc2ccc(OC)cc2)cc1, the inhibition was 101% (MCF7; cell growth or viability; MTT; 10 µM; 72 h).
With CCN(CC)c1ccc(/C=N/c2ccc(Br)cc2)c(O)c1 the pIC50 was 4.36 (DPPH scavenging).
CC(=NNC(=O)c1ccccc1O)c1ccc(Nc2nnc(-c3ccc(Cl)cc3)c3ccccc23)cc1 has a cell death of 66.2% (MCF7; cell growth or viability; MTT; 5 µM).
Clc1ccc(/C=N/N=C/c2ccc(Cl)cc2Cl)c(Cl)c1 has a pIC50 of less than 2.52 (DPPH scavenging).
C=CC(=O)NC1CCN(c2ncc3ncnc(Nc4ccc(Oc5ccc6c(c5)ncn6C)c(C)c4)c3n2)CC1 has a pEC50 of 5.96 (NCI-H2126; cell growth or viability).
With CCN(CC)c1ccc(/C=N/c2ccc(Cl)cc2)c(O)c1 the pIC50 was 4.52 (DPPH scavenging).
CC(=NNC(=S)Nc1ccccc1)c1ccc(Nc2nnc(-c3ccc(Cl)cc3)c3ccccc23)cc1 has a viability of 27.5% (MCF7; cell growth or viability; MTT; 1.25 µM; 24 h).
With Brc1ccccc1/C=N/N=C/c1ccccc1Br the pIC50 was less than 2.52 (DPPH scavenging).
For CCOC(=O)c1nn(-c2cccc(Cl)c2)/c(=N/N=C(\C)c2ccc(NC(=O)c3ccc(Cl)cc3)cc2)s1, the viability was 3.71% (MCF7; cell growth or viability; MTT; 10 µM).
S=C(Nc1ccccc1)Nc1ccc(Oc2nnc(-c3ccc(Cl)cc3)c3ccccc23)cc1 has a viability of 100% (MCF7; cell growth or viability; MTT; 0.312 µM; 24 h).
The pIC50 of COc1cc(/C=N/N=C/c2cc(OC)c(OC)c(OC)c2)cc(OC)c1OC is reported as 2.62 (DPPH scavenging).
With O=C(Nc1ccccc1)Nc1ccc(Oc2nnc(-c3ccc(Cl)cc3)c3ccccc23)cc1 the viability was 5.36% (MCF7; cell growth or viability; MTT; 10 µM; 24 h).
For Brc1ccc(/C=N/N=C/c2ccc(Br)cc2)cc1, the pIC50 was less than 2.52 (DPPH scavenging).
The inhibition of COc1ccc(COC[C@@](O)(CNCc2ccc(F)cc2)[C@@H]2CC[C@@H](C)C[C@H]2OCc2ccc(OC)cc2)cc1 is reported as 101% (MCF7; cell growth or viability; MTT; 30 µM; 72 h).
For Clc1cccc(/C=N/N=C/c2cccc(Cl)c2)c1, the pIC50 was 2.63 (DPPH scavenging).
CCOC(=O)c1nn(-c2cccc(Cl)c2)/c(=N/N=C(\C)c2ccc(NC(=O)c3ccccc3)cc2)s1 gave a viability of 87.7% (MCF7; cell growth or viability; MTT; 78 nM).
FC(F)(F)c1ccccc1/C=N/N=C/c1ccccc1C(F)(F)F gave a pIC50 of 2.78 (DPPH scavenging).
With CC(=NNC(=O)c1ccccc1)c1ccc(Nc2nnc(-c3ccc(Cl)cc3)c3ccccc23)cc1 the cell death was 86.3% (MCF7; cell growth or viability; MTT; 2.5 µM).
